# Measurements gathered from unrelated publications.
# Protocols differ between the studies behind these lines.
# Target: Vascular endothelial growth factor receptor 3 (FLT4, Homo sapiens, UniProt P35916)
SMILES,read-out,mode,technique,concentration,measurement,result
CC(C)(C)c1cc(C=C(C#N)C#N)cc(Br)c1O,enzyme activity,inhibitor,,0.5 µM,remaining activity,102%
Cc1nn(C)cc1-c1nc2c(N3CCN(Cc4ccc(Cl)cc4)CC3)c(Cl)cnc2[nH]1,binding,,competition with immobilised ligand,1 µM,remaining binding,0%
N#CC1(c2ccccn2)CCN(Cc2cc(C(=O)O)c(=O)n3ccccc23)CC1,cell-free assay,,competition with immobilised ligand,1 µM,remaining binding,100%
Nc1ncc(-c2nc(N3CCOCC3)nc(N3CCOCC3)n2)c(C(F)F)n1,cell-free assay,,competition with immobilised ligand,10 µM,remaining binding,77%
O=c1[nH]c2ccccc2n1C1CCN(Cc2ccc(-c3[nH]c4cc5ncnc5cc4nc3-c3ccccc3)cc2)CC1,cell-free assay,,,0.5 µM,remaining signal,98.7%
Cn1cc(-c2cccc(N3CCc4c(sc5c4CC(C)(C)C5)C3=O)c2CO)cc(Nc2ccncn2)c1=O,enzyme activity,inhibitor,,1 µM,inhibition,13%
COc1cc(Nc2ncc(F)c(Nc3ccc4c(n3)NC(=O)C(C)(C)O4)n2)cc(OC)c1OC,binding,,,10 µM,inhibition,100%
COc1ncccc1-c1cnn2ccc(N3CCN(C(=O)OC(C)C)CC3)nc12,binding,,competition with immobilised ligand,1 µM,remaining binding,99%
COCc1c(-c2cc3cc(C)cc(OC)c3s2)c2c(N)ncnn2c1CN1CCNC(=O)C1,cell-free assay,,competition with immobilised ligand,1 µM,inhibition,93.8%
Cn1cncc1[C@@](O)(COc1ccc(C#N)cc1-c1ccc(OC(F)(F)F)cc1)c1ccc(C#N)cc1,cell-free assay,,competition with immobilised ligand,1 µM,remaining binding,90%
Cn1cc(-c2cc(F)cc(N3CCn4c(cc5c4CCCC5)C3=O)c2CO)cc(Nc2ccc(N3CCN(C4COC4)CC3)cn2)c1=O,enzyme activity,inhibitor,,0.1 µM,inhibition,12%
